Screening results from PubChem.
In the library only some 1.4% were active in any assay of this set; here they are far more common.
FXIIa inh 1536: factor XIIa (human) inhibition; purified FXIIa, Boc-QGR-AMC fluorogenic substrate, 2 h; inhibition, % at 5 µM; 220,000 compounds, 0.3% hits; AID 800; in the data active means inhibition above about 40%;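 further: 0% = enzyme with no compound and 100% = blank without enzyme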
Target sequence (P00748 20-372 limits assumed): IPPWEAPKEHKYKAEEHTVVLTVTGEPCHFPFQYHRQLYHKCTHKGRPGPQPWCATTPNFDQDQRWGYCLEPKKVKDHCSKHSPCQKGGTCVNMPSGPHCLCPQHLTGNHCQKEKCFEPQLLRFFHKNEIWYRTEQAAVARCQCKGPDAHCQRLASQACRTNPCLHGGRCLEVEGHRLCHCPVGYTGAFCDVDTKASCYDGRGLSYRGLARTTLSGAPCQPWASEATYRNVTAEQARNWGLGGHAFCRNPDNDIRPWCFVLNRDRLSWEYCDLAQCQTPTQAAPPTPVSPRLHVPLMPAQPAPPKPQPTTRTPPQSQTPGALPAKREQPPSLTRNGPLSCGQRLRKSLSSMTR
Target sequence (P00748 373-615 limits assumed): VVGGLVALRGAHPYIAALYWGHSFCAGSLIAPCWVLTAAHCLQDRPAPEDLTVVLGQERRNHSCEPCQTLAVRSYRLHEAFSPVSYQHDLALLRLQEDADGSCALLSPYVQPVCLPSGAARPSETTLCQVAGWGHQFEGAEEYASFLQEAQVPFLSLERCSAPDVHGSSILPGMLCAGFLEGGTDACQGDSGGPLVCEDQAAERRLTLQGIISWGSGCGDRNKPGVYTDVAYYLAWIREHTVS
FXIa inh: factor XIa (human) inhibition; 220,000 compounds, 0.14% hits; P03951; inhibition, % at 5 µM; purified FXIa, Boc-Glu-Ala-Arg-AMC fluorogenic substrate;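 active means inhibition of at least 40%; inactive means inhibition below 40%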;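 further: fluorescence of freed AMC excited at 355 nm; 0% = enzyme without compound and 100% = no enzyme blank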
hK5 inh: blocks human kallikrein 5 protease activity | Q9Y337 | 210,000 compounds, 0.59% hits | recombinant hK5, fluorogenic AMC substrate cleavage | inhibition, % at 5 µM | AID 873;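 active means inhibition of 40% or more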;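 further: 0% = enzyme controls without compound and 100% = no-enzyme blanks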
thrombin 1536: thrombin (human) inhibition; P00734; alpha-thrombin, Boc-VPR-AMC fluorogenic substrate cleavage; inhibition, % at 5 µM; 220,000 compounds, 0.26% hits; AID 1046;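 active means inhibition at or above 40%; inactive means inhibition below 40%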;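 further: 0% = enzyme with no compound and 100% = wells without enzyme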
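Material: human alpha-thrombin enzyme / Medium: pH 7.5 Tris (50 mM) with NaCl 150 mM, Tween 20 0.05% / Compound: single-point dosing at 5 µM, 0.2% DMSO / Incubation: enzyme reaction carried out at room temperature / Detection: AMC fluorescence, 355/460 nm / Read-out basis: percent inhibition scaled between no-compound controls and no-enzyme blanks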
Furin inhibitor: human furin inhibition; inhibition, % at 20 µM or 30 µM; purified furin, fluorogenic substrate cleavage; P09958; 220,000 compounds, 0.061% hits; in the data active means inhibition above about 25%
m-calpain inh: blocks pig calpain II enzyme activity | purified calpain II, fluorogenic peptide substrate, 30 min | inhibition, % at 16 µM | 220,000 compounds, 0.37% hits;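 active means inhibition above about 50%, limit read from the data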
Numbers without * were called inactive; i = inactive; / = no result shown.

SMILES	FXIIa inh 1536	FXIa inh	hK5 inh	thrombin 1536	Furin inhibitor	m-calpain inh
Cc1cc(C)c2c3c(sc2n1)C(c1cccc(F)c1)C(C#N)=C(N)O3 (stereo unspecified)	10	4	14	60*	-13	21
Cc1noc(NS(=O)(=O)c2ccc(NC(=O)c3ccc(N4C(=O)c5ccccc5C4=O)cc3)cc2)c1C	8	1	0	-1	-33	83*
O=S(=O)(CC(c1ccccc1)N1CCCCC1)c1ccc(Cl)cc1 (stereo unspecified)	16	5	48*	6	-9	20
Cc1cccc(/C=C2/S/C(=N/N=C3\CC4CCC3(C)C4(C)C)NC2=O)c1 (stereo unspecified)	23	7	1	4	31*	-46
CCCOP(=O)(c1ccc(N(C)C)cc1)C(Nc1ccccc1)c1ccc(N(C)C)cc1 (stereo unspecified)	10	8	-4	-2	28*	-28
COc1ccc(S(=O)(=O)Nc2ccc(CC#N)cc2)cc1	34	7	43*	15	-22	8
Cc1cc(C)c(C)c(C(=O)c2ccccc2C(=O)O)c1C	10	-1	0	-4	-21	-25
O=C(/C=C/c1cccs1)N1CCOCC1	21	10	-5	4	-28	56*
Cc1ccc(C(C(=O)NC2CCCC2)N(C(=O)Cc2cccs2)c2ccc3c(c2)OCCO3)cc1 (stereo unspecified)	18	0	-12	-8	-24	-50
COc1ccc(N(CC(=O)Nc2ccc(OC)cc2OC)S(=O)(=O)c2ccccc2)cc1	-4	-7	-9	-14	-14	31
Cc1ccc(S(=O)(=O)N2CCCCC2)cc1NC(=O)CN1C(=O)CN(C)C1=O	3	-5	-3	-4	-13	2
CCCCOc1ccc(CONS(=O)(=O)c2ccc(NC(C)=O)cc2)cc1Cl	-8	-7	3	-6	-12	50*
Cc1ccc(S(=O)(=O)NC2(C(F)(F)F)NC(=O)N(C)C2=O)cc1 (stereo unspecified)	22	7	67*	14	-18	5
CCCC(=O)N(CCN(Cc1ccccc1)C(=O)CCC)Cc1ccccc1	8	-5	7	-7	-7	-8
COC(=O)c1ccc(OC)c(CSc2nnc(COc3ccc(Cl)cc3)o2)c1	-7	-9	-11	3	-28	51*
COc1cccc2sc(N(C)c3ccccc3)nc12	26	15	-7	-3	-9	11
COc1ccc(S(=O)(=O)NCCOc2cccc3cccnc23)cc1OC	30	42*	11	11	-6	16
CN(C)S(=O)(=O)c1ccc(C(=O)Oc2cc(=O)[nH]c3ccccc23)cc1	27	10	12	40*	-19	-7
CC(C)(C)NC(=O)C1CCN(S(=O)(=O)c2cccc(C(F)(F)F)c2)CC1	2	-6	2	-9	-4	10
COc1cccc2cc(C(=O)N3CCC(C)CC3)c(=O)oc12	14	5	-5	0	-8	-23
CC(=O)Nc1ccccc1C(=O)C(=O)Nc1cccc(C(=O)NCC2CCCO2)c1 (stereo unspecified)	8	-2	-2	-1	-27	93*
CCOC(=O)CNC(=O)CSc1nnc(-c2ccc(OC)cc2)n1CC	6	-2	-6	-8	-28	-11
C=CCOc1ccc(/C(O)=C2\C(=O)C(=O)N(CCCOC)C2c2ccncc2)cc1 (stereo unspecified)	22	13	31	41*	0	12
CCOC(=O)C1CCCN(c2c(NCCCN(C)c3ccccc3)c(=O)c2=O)C1 (stereo unspecified)	26	11	42*	22	-8	100*
CC(Sc1nncn1C)C(=O)Nc1ccc(Cl)cn1 (stereo unspecified)	8	-1	7	-3	-23	11
SMILES	FXIIa inh 1536	FXIa inh	hK5 inh	thrombin 1536	Furin inhibitor	m-calpain inh
CC(=O)c1ccc(NC(=O)/C(Cl)=C/c2ccccc2)cc1	33	57*	34	19	-10	18
Cc1cc(C)cc(-n2c(C)cc(C(=O)CSc3nnnn3C)c2C)c1	12	-14	5	3	-10	-2
CCOC(=O)N1CCN(C2OC(=O)c3ccccc32)CC1 (stereo unspecified)	-9	-9	-3	-4	-31	12
CCCCCc1nnc(NC(=O)OCCC)s1	0	-12	-6	-6	-19	24
CC(=O)Nc1ccc(S(=O)(=O)Nc2nc3ccc([N+](=O)[O-])cc3s2)cc1	8	-2	5	-13	-12	-27
Cc1ccc(Cn2c(O)c(N=NC(=S)Nc3ccccc3F)c3cc(S(=O)(=O)N4CCOCC4)ccc32)cc1	37	50*	95*	2	-1	-109
O=C(CSc1nnc(Cn2nnc(-c3ccccc3)n2)n1-c1ccccc1)Nc1ccc(F)cc1	6	9	85*	69*	-21	35
CSCCC(NC(=O)c1cncc(Br)c1)C(=O)O (stereo unspecified)	16	-3	52*	9	-11	8
O=C(NCc1ccccn1)c1ccc(-c2ccccc2)cc1	3	-2	1	-6	-18	-17
CC(C)c1onc(C(=O)Nc2cccnc2Cl)c1[N+](=O)[O-]	7	-7	/	-1	-25	56*
COc1ccc(-c2nnc(NC(=O)c3cccs3)s2)c(OC)c1	5	-18	27	-3	-8	40
O=C(NC(=S)Nc1cc(C(F)(F)F)ccc1N1CCOCC1)c1ccco1	28	7	42*	11	-6	22
Nc1nnc(CSCc2ccc(Cl)cc2)s1	14	6	-10	0	-10	24
CCCN1C=CC(=CC=C(C#N)C#N)C=C1	22	20	67*	4	-6	18
Cn1c(C(=O)N2CCCC(C(=O)NCCc3ccccc3)C2)cc2sccc21 (stereo unspecified)	9	2	-6	3	-8	3
O=C(N/N=C/c1ccc(O)c(O)c1O)/C(=C/c1ccc([N+](=O)[O-])cc1)NC(=O)c1ccccc1	41*	27	i	6	-3	-21
Cc1ccc2cc(CNC(C)(C)C)c(=O)[nH]c2c1	-3	4	1	3	-1	9
CC(C)CC(=O)NC(=S)Nc1ccc(CN2CCOCC2)cc1	9	-5	-1	-2	-24	-15
COc1ccc(NC(=O)C2CCCCN2S(=O)(=O)c2ccc(F)cc2)cc1 (stereo unspecified)	18	4	53*	18	-18	19
Cc1oc(-c2cccc(C(F)(F)F)c2)nc1CN1CCN(c2ccccn2)CC1	4	-4	-4	-8	-18	-18
COC(=O)c1ccc(N2C(=O)CC(Sc3n[nH]c(C)n3)C2=O)cc1 (stereo unspecified)	16	4	5	2	-23	-28
O=C1Nc2ccc(F)cc2C12Nc1ccccc1-c1nnc(SCc3ccccc3Cl)nc1O2 (stereo unspecified)	13	6	-5	5	-12	-59
